Activity calls are given as the source filed them. The rule behind the calls is not given here.
How the values were obtained:
Rattus norvegicus [1] = assay: Antihypertensive activity in spontaneously hypertensive rat assessed as drop in mean systolic blood pressure at 50 mg/kg, po followed by second dosing at 24 hrs measured after 28 hrs by tail cuff method relative to vehicle-treated control; format: functional, Artery
How it was run: (§1)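 Spontaneously hypertensive rats aged 12–16 weeks with systolic BP of 170 mmHg or greater, in groups of five. Dosed po as a solution or suspension in 0.25% methylcellulose at 5 mL/kg, with a second dose right after the 24-h reading. Tail-cuff systolic BP (capacitance transducer) was read predose as control, then at 4, 24, 28 and 48 h. Mean drop from predose; Student's t test, p < 0.05.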

Rattus norvegicus [2] = assay: Antihypertensive activity in spontaneously hypertensive rat assessed as drop in mean systolic blood pressure at 50 mg/kg, po followed by second dosing at 24 hrs measured after 48 hrs by tail cuff method relative to vehicle-treated control; format: functional, Artery; how it was run: as §1
Rattus norvegicus [3] = assay: Antihypertensive activity in spontaneously hypertensive rat assessed as drop in mean systolic blood pressure at 50 mg/kg, po after 4 hrs by tail cuff method relative to vehicle-treated control; format: functional, Artery; how it was run: as §1
Rattus norvegicus [4] = assay: Antihypertensive activity in spontaneously hypertensive rat assessed as drop in mean systolic blood pressure at 50 mg/kg, po after 24 hrs by tail cuff method relative to vehicle-treated control; format: functional, Artery; how it was run: as §1
[5] = Toxicity in ip dosed CF-1 mouse after 48 hrs; details: in vivo
Rattus norvegicus [6] = assay: Antihypertensive activity in spontaneously hypertensive rat assessed as mean heart rate at 30 mg/kg, po after 4 hrs by tail cuff method relative to vehicle-treated control; format: functional
How it was run: (§2)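 Heart rate by biotachometer in the SHR dose-response protocol: five rats per dose, oral doses of 100, 30, 10 and 3 mg/kg in 0.25% methylcellulose, second dose right after the 24-h reading. Mean heart rate recorded predose and at 4, 24, 28 and 48 h.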

Rattus norvegicus [7] = assay: Antihypertensive activity in spontaneously hypertensive rat assessed as mean heart rate at 10 mg/kg, po after 4 hrs by tail cuff method relative to vehicle-treated control; format: functional; how it was run: as §2
Rattus norvegicus [8] = assay: Antihypertensive activity in spontaneously hypertensive rat assessed as mean heart rate at 3 mg/kg, po after 24 hrs by tail cuff method relative to vehicle-treated control; format: functional; how it was run: as §2
Rattus norvegicus [9] = assay: Antihypertensive activity in spontaneously hypertensive rat assessed as drop in mean systolic blood pressure at 100 mg/kg, po after 4 hrs by tail cuff method relative to vehicle-treated control; format: functional, Artery
Rattus norvegicus [10] = assay: Antihypertensive activity in spontaneously hypertensive rat assessed as drop in mean systolic blood pressure at 100 mg/kg, po after 24 hrs by tail cuff method relative to vehicle-treated control; format: functional, Artery
Rattus norvegicus [11] = assay: Antihypertensive activity in spontaneously hypertensive rat assessed as mean heart rate at 3 mg/kg, po after 4 hrs by tail cuff method relative to vehicle-treated control; format: functional; how it was run: as §2
Rattus norvegicus [12] = assay: Antihypertensive activity in spontaneously hypertensive rat assessed as mean heart rate at 10 mg/kg, po followed by second dosing at 24 hrs measured after 28 hrs by tail cuff method relative to vehicle-treated control; format: functional; how it was run: as §2
Rattus norvegicus [13] = assay: Antihypertensive activity in spontaneously hypertensive rat assessed as drop in mean systolic blood pressure at 30 mg/kg, po followed by second dosing at 24 hrs measured after 28 hrs by tail cuff method relative to vehicle-treated control; format: functional, Artery
How it was run: (§3)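 Dose-response run of the primary SHR protocol: rats aged 12–16 weeks, systolic BP of 170 mmHg or greater, five per dose. Oral doses of 100, 30, 10 and 3 mg/kg in 0.25% methylcellulose, redosed immediately after the 24-h reading. Tail-cuff systolic BP read predose and at 4, 24, 28 and 48 h. Mean drop from predose; Student's t test, p < 0.05.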

Rattus norvegicus [14] = assay: Antihypertensive activity in spontaneously hypertensive rat assessed as mean heart rate at 100 mg/kg, po followed by second dosing at 24 hrs measured after 48 hrs by tail cuff method relative to vehicle-treated control; format: functional; how it was run: as §2
Rattus norvegicus [15] = assay: Antihypertensive activity in spontaneously hypertensive rat assessed as mean heart rate at 100 mg/kg, po after 4 hrs by tail cuff method relative to vehicle-treated control; format: functional; how it was run: as §2
Rattus norvegicus [16] = assay: Antihypertensive activity in spontaneously hypertensive rat assessed as mean heart rate at 100 mg/kg, po after 24 hrs by tail cuff method relative to vehicle-treated control; format: functional; how it was run: as §2
Rattus norvegicus [17] = assay: Antihypertensive activity in spontaneously hypertensive rat assessed as drop in mean systolic blood pressure at 10 mg/kg, po after 4 hrs by tail cuff method relative to vehicle-treated control; format: functional; how it was run: as §3
Rattus norvegicus [18] = assay: Antihypertensive activity in spontaneously hypertensive rat assessed as mean heart rate at 10 mg/kg, po after 24 hrs by tail cuff method relative to vehicle-treated control; format: functional; how it was run: as §2
Rattus norvegicus [19] = assay: Antihypertensive activity in spontaneously hypertensive rat assessed as drop in mean systolic blood pressure at 30 mg/kg, po after 4 hrs by tail cuff method relative to vehicle-treated control; format: functional, Artery; how it was run: as §3
Rattus norvegicus [20] = assay: Antihypertensive activity in spontaneously hypertensive rat assessed as mean heart rate at 100 mg/kg, po followed by second dosing at 24 hrs measured after 28 hrs by tail cuff method relative to vehicle-treated control; format: functional; how it was run: as §2
Rattus norvegicus [21] = assay: Antihypertensive activity in spontaneously hypertensive rat assessed as mean heart rate at 30 mg/kg, po after 24 hrs by tail cuff method relative to vehicle-treated control; format: functional; how it was run: as §2
Rattus norvegicus [22] = assay: Antihypertensive activity in spontaneously hypertensive rat assessed as drop in mean systolic blood pressure at 100 mg/kg, po followed by second dosing at 24 hrs measured after 28 hrs by tail cuff method relative to vehicle-treated control; format: functional, Artery
Rattus norvegicus [23] = assay: Antihypertensive activity in spontaneously hypertensive rat assessed as mean heart rate at 30 mg/kg, po followed by second dosing at 24 hrs measured after 48 hrs by tail cuff method relative to vehicle-treated control; format: functional; how it was run: as §2
Rattus norvegicus [24] = assay: Antihypertensive activity in spontaneously hypertensive rat assessed as drop in mean systolic blood pressure at 30 mg/kg, po after 24 hrs by tail cuff method relative to vehicle-treated control; format: functional, Artery; how it was run: as §3
Rattus norvegicus [25] = assay: Antihypertensive activity in spontaneously hypertensive rat assessed as drop in mean systolic blood pressure at 100 mg/kg, po followed by second dosing at 24 hrs measured after 48 hrs by tail cuff method relative to vehicle-treated control; format: functional, Artery
Rattus norvegicus [26] = assay: Antihypertensive activity in spontaneously hypertensive rat assessed as mean heart rate at 10 mg/kg, po followed by second dosing at 24 hrs measured after 48 hrs by tail cuff method relative to vehicle-treated control; format: functional; how it was run: as §2
Rattus norvegicus [27] = assay: Antihypertensive activity in spontaneously hypertensive rat assessed as drop in mean systolic blood pressure at 10 mg/kg, po after 24 hrs by tail cuff method relative to vehicle-treated control; format: functional; how it was run: as §3
Rattus norvegicus [28] = assay: Antihypertensive activity in spontaneously hypertensive rat assessed as drop in mean systolic blood pressure at 10 mg/kg, po followed by second dosing at 24 hrs measured after 48 hrs by tail cuff method relative to vehicle-treated control; format: functional; how it was run: as §3
Rattus norvegicus [29] = assay: Antihypertensive activity in spontaneously hypertensive rat assessed as mean heart rate at 3 mg/kg, po followed by second dosing at 24 hrs measured after 28 hrs by tail cuff method relative to vehicle-treated control; format: functional; how it was run: as §2
Rattus norvegicus [30] = assay: Antihypertensive activity in spontaneously hypertensive rat assessed as drop in mean systolic blood pressure at 30 mg/kg, po followed by second dosing at 24 hrs measured after 48 hrs by tail cuff method relative to vehicle-treated control; format: functional, Artery; how it was run: as §3
Rattus norvegicus [31] = assay: Antihypertensive activity in spontaneously hypertensive rat assessed as mean heart rate at 3 mg/kg, po followed by second dosing at 24 hrs measured after 48 hrs by tail cuff method relative to vehicle-treated control; format: functional; how it was run: as §2
Rattus norvegicus [32] = assay: Antihypertensive activity in spontaneously hypertensive rat assessed as mean heart rate at 30 mg/kg, po followed by second dosing at 24 hrs measured after 28 hrs by tail cuff method relative to vehicle-treated control; format: functional; how it was run: as §2
Rattus norvegicus [33] = assay: Antihypertensive activity in spontaneously hypertensive rat assessed as drop in mean systolic blood pressure at 10 mg/kg, po followed by second dosing at 24 hrs measured after 28 hrs by tail cuff method relative to vehicle-treated control; format: functional; how it was run: as §3

| SMILES | LD50 at 48 h [5] [mg/kg] | Activity (Rattus norvegicus [6]) [bpm] | Activity (Rattus norvegicus [7]) [bpm] | Activity (Rattus norvegicus [8]) [bpm] | Activity (Rattus norvegicus [9]) [mmHg] | Activity (Rattus norvegicus [10]) [mmHg] | Activity (Rattus norvegicus [11]) [bpm] | Activity (Rattus norvegicus [12]) [bpm] | Activity (Rattus norvegicus [13]) [mmHg] | Activity (Rattus norvegicus [14]) [bpm] | Activity (Rattus norvegicus [18]) [bpm] | Activity (Rattus norvegicus [19]) [mmHg] | Activity (Rattus norvegicus [21]) [bpm] | Activity (Rattus norvegicus [23]) [bpm] | Activity (Rattus norvegicus [24]) [mmHg] | Activity (Rattus norvegicus [26]) [bpm] | Activity (Rattus norvegicus [29]) [bpm] | Activity (Rattus norvegicus [30]) [mmHg] | Activity (Rattus norvegicus [31]) [bpm] | Activity (Rattus norvegicus [32]) [bpm] | further results |
| --- | --- | --- | --- | --- | --- | --- | --- | --- | --- | --- | --- | --- | --- | --- | --- | --- | --- | --- | --- | --- | --- |
| Br.NCC(=O)NNc1nncc(-c2ccccc2)n1.O | 75 |  |  |  |  |  |  |  |  |  |  |  |  |  |  |  |  |  |  |  | Activity (Rattus norvegicus [1]): 105 mmHg; Activity (Rattus norvegicus [2]): 91 mmHg; Activity (Rattus norvegicus [3]): 41 mmHg; Activity (Rattus norvegicus [4]): 35 mmHg |
| CC(=O)NNc1nncc(-c2cccc(Cl)c2)n1 | > 300 | 400 | 458 | 430 | 20 | 23 | 422 | 448 | 19 | 490 | 460 | 16 | 438 | 462 | 14 | 448 | 436 | 19 | 442 | 460 | Activity (Rattus norvegicus [15]): 478 bpm; Activity (Rattus norvegicus [16]): 482 bpm; Activity (Rattus norvegicus [17]; Artery): inactive; Activity (Rattus norvegicus [20]): 482 bpm; Activity (Rattus norvegicus [22]): 50 mmHg; Activity (Rattus norvegicus [25]): 55 mmHg; Activity (Rattus norvegicus [27]; Artery): inactive; Activity (Rattus norvegicus [28]; Artery): inactive; Activity (Rattus norvegicus [33]; Artery): inactive |
| Cl.O.O=C(NNc1nncc(-c2ccccc2)n1)C12CC3CC(CC(C3)C1)C2 | > 300 | 410 | 468 | 420 | 42 | 70 | 445 | 428 | 18 | 458 | 446 | 20 | 412 | 392 | 12 | 422 | 418 | 11 | 426 | 380 | Activity (Rattus norvegicus [15]): 446 bpm; Activity (Rattus norvegicus [16]): 428 bpm; Activity (Rattus norvegicus [17]; Artery): inactive; Activity (Rattus norvegicus [20]): 442 bpm; Activity (Rattus norvegicus [22]): 46 mmHg; Activity (Rattus norvegicus [25]): 35 mmHg; Activity (Rattus norvegicus [27]; Artery): inactive; Activity (Rattus norvegicus [28]; Artery): inactive; Activity (Rattus norvegicus [33]; Artery): inactive |
| NNc1nncc(-c2ccccc2)n1 | 56 |  |  |  |  |  |  |  |  |  |  |  |  |  |  |  |  |  |  |  | Activity (Rattus norvegicus [1]): 58 mmHg; Activity (Rattus norvegicus [2]): 60 mmHg; Activity (Rattus norvegicus [3]): 30 mmHg; Activity (Rattus norvegicus [4]): 43 mmHg |
| NNc1nncc2ccccc12 [HYDRALAZINE] | 100 | 492 | 504 | 392 |  |  | 448 | 428 | 47 |  | 468 | 88 | 480 | 448 | 60 | 448 | 444 | 14 | 432 | 496 | Activity (Rattus norvegicus [17]): 60 mmHg; Activity (Rattus norvegicus [27]): 38 mmHg; Activity (Rattus norvegicus [28]): 10 mmHg; Activity (Rattus norvegicus [33]): 10 mmHg |
| O=C(NNc1nncc(-c2ccc(Cl)c(Cl)c2)n1)C(F)(F)F | > 300 | 444 | 412 | 424 | 30 | 29 | 430 | 448 | 18 | 438 | 438 | 18 | 438 | 426 | 18 | 400 | 428 | 16 | 424 | 435 | Activity (Rattus norvegicus [15]): 472 bpm; Activity (Rattus norvegicus [16]): 462 bpm; Activity (Rattus norvegicus [17]): 16 mmHg; Activity (Rattus norvegicus [20]): 438 bpm; Activity (Rattus norvegicus [22]): 35 mmHg; Activity (Rattus norvegicus [25]): 25 mmHg; Activity (Rattus norvegicus [27]): 12 mmHg; Activity (Rattus norvegicus [28]): 15 mmHg; Activity (Rattus norvegicus [33]): 17 mmHg |

— ChEMBL document CHEMBL3244078, “Synthesis and antihypertensive activity of novel 3-hydrazino-5-phenyl-1,2,4-triazines” (J Med Chem, 1979)
